ChEMBL document CHEMBL2375266, “Design and synthesis of 2-substituted benzoxazoles as novel PTP1B inhibitors” (Bioorg Med Chem Lett, 2013)

Key:
[1] = target: T1, Tyrosine-protein phosphatase non-receptor type 1 (Homo sapiens, UniProt P18031); experiment: Inhibition of PTP1B (unknown origin)-mediated pNPP hydrolysis to 4-nitrophenol after 60 mins by spectrophotometric analysis
T1 sequence (P18031 whole entry): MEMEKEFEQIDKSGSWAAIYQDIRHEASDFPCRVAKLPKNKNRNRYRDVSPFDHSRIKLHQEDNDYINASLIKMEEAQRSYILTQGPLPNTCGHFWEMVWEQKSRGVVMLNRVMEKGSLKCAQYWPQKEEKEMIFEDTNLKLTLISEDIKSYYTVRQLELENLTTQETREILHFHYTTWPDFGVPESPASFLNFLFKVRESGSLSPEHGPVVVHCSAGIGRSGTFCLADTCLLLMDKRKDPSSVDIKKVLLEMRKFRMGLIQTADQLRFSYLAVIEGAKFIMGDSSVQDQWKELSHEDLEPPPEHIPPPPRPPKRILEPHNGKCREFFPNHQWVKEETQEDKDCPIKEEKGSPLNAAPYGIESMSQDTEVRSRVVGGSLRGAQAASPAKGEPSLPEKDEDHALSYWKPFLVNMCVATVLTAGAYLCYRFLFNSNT
Procedure, shortened: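 Colorimetric pNPP assay at room temperature in 25 mM Tris pH 7.5, 75 mM NaCl, 1 mM DTT, 0.1% BSA. Compound dilution series was added, and the reaction was started with 5 nM PTP1B. After 60 min it was stopped with NaOH. 4-Nitrophenol was read at 405 nm, with corrections for substrate and compound absorbance.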

[2] = target: T2, Tyrosine-protein phosphatase non-receptor type 2 (Homo sapiens, UniProt P17706); experiment: Inhibition of TCPTP (unknown origin)
T2 sequence (P17706 whole entry): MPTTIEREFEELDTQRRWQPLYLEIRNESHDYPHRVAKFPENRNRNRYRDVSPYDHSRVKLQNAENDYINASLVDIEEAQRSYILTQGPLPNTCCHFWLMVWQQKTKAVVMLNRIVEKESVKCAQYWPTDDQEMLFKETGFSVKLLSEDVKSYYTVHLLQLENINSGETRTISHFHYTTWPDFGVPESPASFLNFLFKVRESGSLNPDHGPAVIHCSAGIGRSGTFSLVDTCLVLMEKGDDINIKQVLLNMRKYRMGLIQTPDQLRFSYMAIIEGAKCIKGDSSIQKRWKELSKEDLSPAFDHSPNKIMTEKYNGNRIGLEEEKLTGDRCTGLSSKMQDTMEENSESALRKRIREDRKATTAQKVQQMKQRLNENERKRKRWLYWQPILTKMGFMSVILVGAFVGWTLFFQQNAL

[3] = target: T1, Tyrosine-protein phosphatase non-receptor type 1; experiment: Inhibition of PTP1B (unknown origin)

Ki [1] [µM] | Ki [2] [µM] | Ki [3] [µM] | Structure (SMILES)
> 500 | – | – | O=C(O)c1ccc(CC(c2nc3ccccc3[nH]2)S(=O)(=O)Nc2ccc(F)cc2)cc1 (stereo not given)
162 | – | – | O=C(O)COc1ccc(CC(c2nc3ccccc3[nH]2)S(=O)(=O)Nc2ccc(F)cc2)cc1O (stereo not given)
67.5 | – | – | O=C(O)C(=O)Nc1ccc(CC(c2nc3ccccc3[nH]2)S(=O)(=O)Nc2ccc(F)cc2)cc1 (stereo not given)
211 | – | – | O=S(=O)(Nc1ccc(F)cc1)C(Cc1ccc(O)c(O)c1)c1nc2ccccc2[nH]1 (stereo not given)
66.5 | – | – | O=C(O)COc1ccc(CC(c2nc3ccccc3o2)S(=O)(=O)Nc2ccc(F)cc2)cc1O (stereo not given)
35 | – | – | O=C(O)C(=O)Nc1ccc(C[C@H](c2nc3ccccc3o2)S(=O)(=O)Nc2ccc(F)cc2)cc1
125 | – | – | CN(c1ccc(F)cc1)S(=O)(=O)C(Cc1ccc(NC(=O)C(=O)O)cc1)c1nc2ccccc2[nH]1 (stereo not given)
331 | 137 | – | NS(=O)(=O)C(Cc1ccc(NC(=O)C(=O)O)cc1)c1nc2ccccc2o1 (stereo not given)
228 | 135 | – | CC(C)(C)NS(=O)(=O)C(Cc1ccc(NC(=O)C(=O)O)cc1)c1nc2ccccc2o1 (stereo not given)
82.4 | 33.4 | – | CCCCNS(=O)(=O)C(Cc1ccc(NC(=O)C(=O)O)cc1)c1nc2ccccc2o1 (stereo not given)
41 | – | – | O=C(O)C(=O)Nc1ccc(CC(c2nc3ccccc3o2)S(=O)(=O)NCCc2ccc(Cl)cc2)cc1 (stereo not given)
10 | – | – | O=C(O)C(=O)Nc1ccc(CC(c2nc3ccccc3o2)S(=O)(=O)N(Cc2ccc(F)cc2)Cc2ccc(F)cc2)cc1 (stereo not given)
6.7 | 3.7 | – | O=C(O)C(=O)Nc1ccc(C[C@H](c2nc3ccccc3o2)S(=O)(=O)N(Cc2ccc(Cl)cc2)Cc2ccc(Cl)cc2)cc1
6.8 | – | – | O=C(O)C(=O)Nc1ccc(CC(c2nc3ccccc3o2)S(=O)(=O)N(Cc2ccccc2C(F)(F)F)Cc2ccccc2C(F)(F)F)cc1 (stereo not given)
35 | 21 | – | O=C(O)C(=O)Nc1ccc(CC(c2nc3ccccc3o2)S(=O)(=O)N(Cc2cccc(C(F)(F)F)c2)Cc2cccc(C(F)(F)F)c2)cc1 (stereo not given)
7.7 | 12.5 | – | O=C(O)C(=O)Nc1ccc(CC(c2nc3ccccc3o2)S(=O)(=O)N(Cc2ccc(C(F)(F)F)cc2)Cc2ccc(C(F)(F)F)cc2)cc1 (stereo not given)
14 | 18.9 | – | COc1ccc(CN(Cc2ccc(OC)cc2)S(=O)(=O)C(Cc2ccc(NC(=O)C(=O)O)cc2)c2nc3ccccc3o2)cc1 (stereo not given)
16.8 | 17.2 | – | O=C(O)C(=O)Nc1ccc(CC(c2nc3ccccc3o2)S(=O)(=O)N(Cc2ccc(OC(F)(F)F)cc2)Cc2ccc(OC(F)(F)F)cc2)cc1 (stereo not given)
14.9 | 6.4 | – | CC(C)(C)c1ccc(CN(Cc2ccc(C(C)(C)C)cc2)S(=O)(=O)C(Cc2ccc(NC(=O)C(=O)O)cc2)c2nc3ccccc3o2)cc1 (stereo not given)
235 | 22 | – | O=C(O)CN(CC(=O)O)S(=O)(=O)C(Cc1ccc(NC(=O)C(=O)O)cc1)c1nc2ccccc2o1 (stereo not given)
62 | 9.2 | – | Cc1ccc(NS(=O)(=O)C(Cc2ccc(NC(=O)C(=O)O)cc2)c2nc3ccccc3o2)cc1 (stereo not given)
23.6 | 8 | – | O=C(O)C(=O)Nc1ccc(CC(c2nc3ccccc3o2)S(=O)(=O)Nc2ccc(C(F)(F)F)cc2)cc1 (stereo not given)
68.8 | 134 | – | COc1ccc(NS(=O)(=O)C(Cc2ccc(NC(=O)C(=O)O)cc2)c2nc3ccccc3o2)cc1 (stereo not given)
92 | 101 | – | CC(C)Oc1ccc(NS(=O)(=O)C(Cc2ccc(NC(=O)C(=O)O)cc2)c2nc3ccccc3o2)cc1 (stereo not given)
63 | 86.5 | – | CC(=O)NS(=O)(=O)C(Cc1ccc(NC(=O)C(=O)O)cc1)c1nc2ccccc2o1 (stereo not given)
125 | 256 | – | O=C(O)C(=O)Nc1ccc(CC(c2nc3ccccc3o2)S(=O)(=O)NC(=O)c2ccccc2)cc1 (stereo not given)
82.4 | 13.1 | – | O=C(O)C(=O)Nc1ccc(CC(c2nc3ccccc3o2)S(=O)(=O)NC(=O)c2ccc(Cl)cc2)cc1 (stereo not given)
– | – | 0.018 | CCc1cc(CN(C(C)=O)C(=O)NCCCCOc2cccc(O)c2C(=O)OC)ccc1N(C(=O)C(=O)O)c1ccccc1C(=O)O
